Measured values taken from ChEMBL document CHEMBL3351463, “Methyl effect in azumamides provides insight into histone deacetylase inhibition by macrocycles” (J Med Chem, 2014).
Activity calls are given as the source filed them. No cut-off for these calls is given here.

Columns and labels:
[1] = molecular target: T1, Protein deacetylase HDAC6 (Homo sapiens, UniProt Q9UBN7); assay: Inhibition of human recombinant HDAC6 using [Ac-Leu-Gly-Lys(Ac)-AMC substrate incubated for 15 to 30 mins
T1 sequence (Q9UBN7 whole entry): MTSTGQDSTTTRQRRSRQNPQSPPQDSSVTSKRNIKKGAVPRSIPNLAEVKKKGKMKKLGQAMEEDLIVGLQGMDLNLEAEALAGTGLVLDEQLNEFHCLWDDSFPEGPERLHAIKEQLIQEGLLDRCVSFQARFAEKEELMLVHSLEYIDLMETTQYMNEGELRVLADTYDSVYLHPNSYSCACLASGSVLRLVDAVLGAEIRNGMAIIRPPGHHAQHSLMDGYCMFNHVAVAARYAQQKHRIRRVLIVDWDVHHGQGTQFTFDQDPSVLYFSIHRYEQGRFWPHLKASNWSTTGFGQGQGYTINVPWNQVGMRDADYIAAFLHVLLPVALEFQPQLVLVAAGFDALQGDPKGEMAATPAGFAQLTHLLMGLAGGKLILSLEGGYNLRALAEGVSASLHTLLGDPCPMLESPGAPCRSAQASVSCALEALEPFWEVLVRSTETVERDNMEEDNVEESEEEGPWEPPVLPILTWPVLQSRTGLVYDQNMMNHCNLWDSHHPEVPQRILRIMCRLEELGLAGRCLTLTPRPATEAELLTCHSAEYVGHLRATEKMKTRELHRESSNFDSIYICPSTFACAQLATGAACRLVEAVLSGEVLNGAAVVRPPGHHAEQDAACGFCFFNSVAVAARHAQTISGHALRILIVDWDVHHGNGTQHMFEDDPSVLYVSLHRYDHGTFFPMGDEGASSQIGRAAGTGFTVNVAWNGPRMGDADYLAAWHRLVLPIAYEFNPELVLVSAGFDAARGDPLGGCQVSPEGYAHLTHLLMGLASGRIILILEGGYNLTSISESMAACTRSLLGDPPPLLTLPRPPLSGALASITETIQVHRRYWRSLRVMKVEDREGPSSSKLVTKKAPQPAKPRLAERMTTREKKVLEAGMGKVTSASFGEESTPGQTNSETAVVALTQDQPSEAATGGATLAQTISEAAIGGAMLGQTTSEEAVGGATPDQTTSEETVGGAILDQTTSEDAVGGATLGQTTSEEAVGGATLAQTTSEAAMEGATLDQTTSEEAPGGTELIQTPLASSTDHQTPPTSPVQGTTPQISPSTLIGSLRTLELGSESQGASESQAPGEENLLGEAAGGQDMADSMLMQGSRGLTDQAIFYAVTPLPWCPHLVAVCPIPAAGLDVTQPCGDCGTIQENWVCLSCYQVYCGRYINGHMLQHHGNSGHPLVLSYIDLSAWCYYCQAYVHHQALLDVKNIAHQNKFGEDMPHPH

[2] = molecular target: T2, Protein deacetylase HDAC6 (Homo sapiens) (UniProt Q9UBN7); assay: Inhibition of human recombinant HDAC6 at 20 uM using [Ac-Leu-Gly-Lys(Ac)-AMC substrate incubated for 15 to 30 mins
T2 sequence (whole entry): T1 sequence (Q9UBN7 whole entry)
In short: (§1)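 Recombinant human enzyme (HDAC6 2.4 ng/μL; HDAC8 0.2 ng/μL final) in pH 8.0 Tris buffer with BSA. Ac-Leu-Gly-Lys(Ac)-AMC substrate at 20 μM for HDAC6 and 200 μM for HDAC8. Incubated 30 min at 37 °C, then trypsin development 15–30 min at room temperature. Fluorescence read at ex 360/em 460 nm.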

[3] = molecular target: T3, Polyamine deacetylase HDAC10 (Homo sapiens, UniProt Q969S8); assay: Inhibition of human recombinant HDAC10 using Ac-Arg-His-Lys(Ac)-Lys(Ac)-AMC substrate incubated for 15 to 30 mins
T3 sequence (Q969S8 whole entry): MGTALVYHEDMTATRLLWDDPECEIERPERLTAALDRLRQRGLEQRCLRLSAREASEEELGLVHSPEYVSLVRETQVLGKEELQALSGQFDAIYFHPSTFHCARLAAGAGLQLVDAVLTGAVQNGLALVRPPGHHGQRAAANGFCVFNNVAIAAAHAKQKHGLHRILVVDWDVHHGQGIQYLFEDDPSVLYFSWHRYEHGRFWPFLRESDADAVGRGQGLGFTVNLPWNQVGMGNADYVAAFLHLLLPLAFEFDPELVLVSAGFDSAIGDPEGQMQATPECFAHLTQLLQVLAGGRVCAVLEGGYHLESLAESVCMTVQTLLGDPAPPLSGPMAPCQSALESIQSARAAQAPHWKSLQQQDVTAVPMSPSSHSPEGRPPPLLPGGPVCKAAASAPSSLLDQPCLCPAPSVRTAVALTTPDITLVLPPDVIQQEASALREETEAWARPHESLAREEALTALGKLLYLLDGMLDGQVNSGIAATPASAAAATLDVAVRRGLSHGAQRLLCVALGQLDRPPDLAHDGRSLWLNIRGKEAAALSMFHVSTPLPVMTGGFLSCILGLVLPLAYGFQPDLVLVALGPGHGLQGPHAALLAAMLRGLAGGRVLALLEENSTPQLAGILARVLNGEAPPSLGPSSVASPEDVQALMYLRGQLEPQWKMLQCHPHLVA

Histone deacetylase 3 = Histone deacetylase 3 (Homo sapiens, UniProt O15379); assay: Inhibition of human recombinant HDAC3 using [Ac-Leu-Gly-Lys(Ac)-AMC substrate incubated for 15 to 30 mins
Histone deacetylase 1 = Histone deacetylase 1 (Homo sapiens, UniProt Q13547); assay: Inhibition of human recombinant HDAC1 using [Ac-Leu-Gly-Lys(Ac)-AMC substrate incubated for 15 to 30 mins
[4] = molecular target: T4, Histone deacetylase 8 (Homo sapiens) (UniProt Q9BY41); assay: Inhibition of human recombinant HDAC8 at 20 uM using [Ac-Leu-Gly-Lys(Ac)-AMC substrate incubated for 15 to 30 mins; in short: as §1
T4 sequence (whole entry): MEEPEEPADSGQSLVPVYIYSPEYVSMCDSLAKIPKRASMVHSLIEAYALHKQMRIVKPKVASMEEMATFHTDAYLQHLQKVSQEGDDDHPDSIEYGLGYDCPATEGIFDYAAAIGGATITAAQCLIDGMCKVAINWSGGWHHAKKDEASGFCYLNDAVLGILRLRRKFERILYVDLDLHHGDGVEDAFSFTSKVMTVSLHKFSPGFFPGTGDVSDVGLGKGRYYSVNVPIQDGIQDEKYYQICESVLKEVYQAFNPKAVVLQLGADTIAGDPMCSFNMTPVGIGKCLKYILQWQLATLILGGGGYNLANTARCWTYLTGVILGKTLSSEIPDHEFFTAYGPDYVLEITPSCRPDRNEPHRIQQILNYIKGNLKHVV

Histone deacetylase 11 = molecular target: T5, Histone deacetylase 11 (Homo sapiens, UniProt Q96DB2); assay: Inhibition of human recombinant HDAC11 using [Ac-Leu-Gly-Lys(Ac)-AMC substrate incubated for 15 to 30 mins
T5 sequence (Q96DB2 whole entry): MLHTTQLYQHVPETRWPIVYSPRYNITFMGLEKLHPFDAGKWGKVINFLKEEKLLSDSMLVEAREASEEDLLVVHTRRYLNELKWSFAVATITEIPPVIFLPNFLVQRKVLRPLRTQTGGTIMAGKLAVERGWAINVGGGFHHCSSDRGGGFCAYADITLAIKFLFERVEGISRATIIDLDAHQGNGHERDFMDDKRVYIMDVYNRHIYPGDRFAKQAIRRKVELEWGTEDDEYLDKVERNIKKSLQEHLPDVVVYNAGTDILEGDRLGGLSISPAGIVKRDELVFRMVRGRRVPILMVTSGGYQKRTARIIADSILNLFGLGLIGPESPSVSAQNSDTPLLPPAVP

Histone deacetylase 8 = molecular target: T6, Histone deacetylase 8 (Homo sapiens, UniProt Q9BY41); assay: Inhibition of human recombinant HDAC8 using [Ac-Leu-Gly-Lys(Ac)-AMC substrate incubated for 15 to 30 mins
T6 sequence (Q9BY41 whole entry): T4 sequence (whole entry)

Histone deacetylase 2 = Histone deacetylase 2 (Homo sapiens, UniProt Q92769); assay: Inhibition of human recombinant HDAC2 using [Ac-Leu-Gly-Lys(Ac)-AMC substrate incubated for 15 to 30 mins
EB-3 = assay: Cytotoxic activity against human EB3 cells assessed as growth inhibition up to 25 uM after 3 days by MTT assay; assay type: functional, cell-based
In short: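 EB-3 (EBV-infected human Burkitt's lymphoma) cells seeded at 2 × 10^4 per well in RPMI-1640 with 10% FCS and 1% penicillin/streptomycin, cultured overnight at 37 °C, 5% CO2, then given compound or DMSO vehicle. 2-fold dilution series from DMSO stocks; 3 days exposure. MTT added for 4 h, formazan dissolved in acidic 2-propanol, A570 minus 630 nm. Three experiments in duplicate.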

[5] = Cytotoxic activity against human EB3 cells after 3 days by MTT assay; assay type: functional; details: EB-3, 72 h
In short: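 EBV-infected human Burkitt's lymphoma EB-3 cells seeded at 2 × 10^4 cells/well in RPMI-1640 with 10% FCS and 1% penicillin/streptomycin, cultured overnight at 37 °C, 5% CO2. Compounds added as 2-fold dilution series from DMSO stocks, top final concentration 50 or 100 μM; DMSO vehicle control. After 3 days, MTT added for 4 h. Formazan dissolved in acidic 2-propanol, A570 read minus A630. Three experiments in duplicate.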

Histone deacetylase 1, sequence (Q13547 whole entry): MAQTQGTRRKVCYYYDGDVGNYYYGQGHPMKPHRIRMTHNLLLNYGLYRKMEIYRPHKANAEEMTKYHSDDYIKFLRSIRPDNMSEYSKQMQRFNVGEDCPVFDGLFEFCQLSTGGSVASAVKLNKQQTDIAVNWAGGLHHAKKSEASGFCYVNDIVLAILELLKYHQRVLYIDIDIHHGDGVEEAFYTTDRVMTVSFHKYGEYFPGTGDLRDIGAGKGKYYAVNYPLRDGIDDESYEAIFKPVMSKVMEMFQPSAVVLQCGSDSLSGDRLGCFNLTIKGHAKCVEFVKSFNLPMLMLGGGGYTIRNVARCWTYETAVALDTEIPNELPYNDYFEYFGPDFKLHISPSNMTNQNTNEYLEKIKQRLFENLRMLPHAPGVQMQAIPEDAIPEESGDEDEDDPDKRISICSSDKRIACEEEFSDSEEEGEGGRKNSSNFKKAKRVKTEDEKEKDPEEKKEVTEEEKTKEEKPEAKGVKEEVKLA
Histone deacetylase 3, sequence (O15379 whole entry): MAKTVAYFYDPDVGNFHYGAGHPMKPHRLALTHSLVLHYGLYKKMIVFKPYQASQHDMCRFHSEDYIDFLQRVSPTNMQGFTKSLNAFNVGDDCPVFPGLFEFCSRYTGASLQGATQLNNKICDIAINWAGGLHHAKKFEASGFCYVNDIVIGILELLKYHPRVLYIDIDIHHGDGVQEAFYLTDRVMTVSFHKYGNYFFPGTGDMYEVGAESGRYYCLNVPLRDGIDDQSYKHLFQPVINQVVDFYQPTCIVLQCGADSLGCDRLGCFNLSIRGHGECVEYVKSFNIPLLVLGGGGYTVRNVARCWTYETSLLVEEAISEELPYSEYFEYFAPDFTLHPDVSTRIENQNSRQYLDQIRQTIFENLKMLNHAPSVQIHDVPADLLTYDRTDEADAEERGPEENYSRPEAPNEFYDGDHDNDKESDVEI
Histone deacetylase 2, sequence (Q92769 whole entry): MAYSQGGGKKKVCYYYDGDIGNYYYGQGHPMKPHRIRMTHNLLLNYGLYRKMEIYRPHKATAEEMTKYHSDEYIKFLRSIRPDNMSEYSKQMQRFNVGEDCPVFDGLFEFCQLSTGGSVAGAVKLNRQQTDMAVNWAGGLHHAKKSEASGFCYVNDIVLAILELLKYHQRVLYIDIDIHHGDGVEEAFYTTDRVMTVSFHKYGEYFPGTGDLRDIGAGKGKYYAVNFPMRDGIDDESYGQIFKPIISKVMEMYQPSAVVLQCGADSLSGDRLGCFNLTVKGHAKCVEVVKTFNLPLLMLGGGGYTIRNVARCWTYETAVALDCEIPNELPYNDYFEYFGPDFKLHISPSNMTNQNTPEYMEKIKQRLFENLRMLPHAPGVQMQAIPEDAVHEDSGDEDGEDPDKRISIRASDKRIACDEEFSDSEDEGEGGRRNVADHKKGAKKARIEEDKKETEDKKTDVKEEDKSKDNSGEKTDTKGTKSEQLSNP

Ki [1]	inhibition [2] [%]	Ki [3] [nM]	Ki (Histone deacetylase 3) [nM]	Ki (Histone deacetylase 1) [nM]	inhibition [4] [%]	Ki (Histone deacetylase 11) [nM]	Ki (Histone deacetylase 8)	Ki (Histone deacetylase 2) [nM]	Ki ([1]; read-out: Ki) [nM]	Ki (Histone deacetylase 8; read-out: Ki) [nM]	SMILES	growth inhibition (GI) (EB-3)	GI50 [5] [nM]
Not Active	< 50	1000	700	900	< 50	2000	Not Active	800	–	–	CC(C)[C@H]1NC(=O)C[C@@H](CCCCCC(=O)O)NC(=O)[C@@H](Cc2ccccc2)NC(=O)[C@@H](C)NC1=O	–	–
Not Active	< 50	700	800	600	< 50	1500	Not Active	900	–	–	CC(C)[C@H]1NC(=O)C[C@@H](C/C=C\CCC(=O)O)NC(=O)[C@@H](Cc2ccccc2)NC(=O)[C@@H](C)NC1=O	inactive	–
–	–	300	200	1000	< 50	1000	Not Active	300	3000	–	CC(C)[C@H]1NC(=O)C[C@@H](CCCCCC(=O)O)NC(=O)[C@@H](Cc2ccc(O)cc2)NC(=O)[C@@H](C)NC1=O	inactive	–
–	–	170	500	900	–	300	–	300	1900	4300	CC(C)[C@H]1NC(=O)C[C@@H](CCCCCC(=O)O)NC(=O)[C@@H](Cc2c[nH]c3ccccc23)NC(=O)[C@@H](C)NC1=O	–	–
–	–	300	300	300	–	800	Not Active	300	6000	–	CC(C)[C@H]1NC(=O)C[C@@H](C/C=C\CCC(=O)O)NC(=O)[C@@H](Cc2ccc(O)cc2)NC(=O)[C@@H](C)NC1=O	inactive	–
–	–	–	–	–	–	–	–	–	–	–	CC(C)[C@H]1NC(=O)[C@@H](C)[C@@H](C/C=C\CCC(=O)O)NC(=O)[C@@H](Cc2ccccc2)NC(=O)[C@@H](C)NC1=O	inactive	–
–	–	–	–	–	–	–	–	–	–	–	CC(C)[C@H]1NC(=O)[C@@H](C)[C@@H](C/C=C\CCC(N)=O)NC(=O)[C@@H](Cc2ccc(O)cc2)NC(=O)[C@@H](C)NC1=O	inactive	–
Not Active	< 50	1600	1400	1200	–	3200	–	1700	–	6000	CC(C)[C@H]1NC(=O)C[C@@H](/C=C/CCCC(=O)O)NC(=O)[C@@H](Cc2ccccc2)NC(=O)[C@@H](C)NC1=O	–	–
–	–	–	–	–	–	–	–	–	–	–	CCC(=O)CCCCC[C@@H]1NC(=O)[C@H]2CCCCN2C(=O)[C@H]([C@@H](C)CC)NC(=O)[C@H](Cc2cn(OC)c3ccccc23)NC1=O [APICIDIN]	–	800
Not Active	–	230	500	200	–	900	–	300	–	4500	CC(C)[C@H]1NC(=O)C[C@@H](C/C=C\CCC(=O)O)NC(=O)[C@@H](Cc2c[nH]c3ccccc23)NC(=O)[C@@H](C)NC1=O	inactive	–
–	–	–	–	–	–	–	–	–	–	–	CC(C)[C@H]1NC(=O)[C@@H](C)[C@@H](C/C=C\CCC(=O)O)NC(=O)[C@@H](Cc2ccc(O)cc2)NC(=O)[C@@H](C)NC1=O	inactive	–
–	–	700	500	700	< 50	1300	Not Active	600	2200	–	CC(C)[C@H]1NC(=O)C[C@@H](/C=C/CCCC(=O)O)NC(=O)[C@@H](Cc2ccc(O)cc2)NC(=O)[C@@H](C)NC1=O	inactive	–
–	–	600	600	500	–	1100	–	400	3700	3000	CC(C)[C@H]1NC(=O)C[C@@H](/C=C/CCCC(=O)O)NC(=O)[C@@H](Cc2c[nH]c3ccccc23)NC(=O)[C@@H](C)NC1=O	–	–
